Most compounds without a hit are left out; they make up all but 1.6% or so of the library.
DSG3 Ab inh – blocks pemphigus antibody binding to human desmoglein-3; DSG3-coupled beads, scFv-anti-DSG3-GFP binding, flow cytometry; active compounds read low; binding (percent of control), % at 10 µM; hit rate 0.48% among 310,000; AID 588358;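 active = binding more than 3 SD below its plate's average and above zero; inconclusive = below that plate limit but binding exactly zero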;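 note: hits lower antibody fragment binding to DSG3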
HDAC3 inh – blocks human histone deacetylase 3. recombinant HDAC3, fluorogenic peptide/trypsin coupled, fluorescence. O15379. hit rate 0.15% among 320,000. AID 2718. inhibition, % at 8.3 µM; in the data active = inhibition above about 26%, passing the limit was not always enough; inconclusive = no clear call, values can overlap the other calls
LANA-H2A inh – blocks KSHV LANA binding to histone H2A/H2B | cell-free LANA-H2A/H2B peptide, fluorescence polarization | hit rate 0.6% among 320,000 | inhibition, % (no concentration beside the values) | Q9QR71; in the data active = inhibition mostly above about 10%, no sharp cut-off; inactive = mostly below about 6.7%
Target sequence (Q9QR71 whole entry, looked up): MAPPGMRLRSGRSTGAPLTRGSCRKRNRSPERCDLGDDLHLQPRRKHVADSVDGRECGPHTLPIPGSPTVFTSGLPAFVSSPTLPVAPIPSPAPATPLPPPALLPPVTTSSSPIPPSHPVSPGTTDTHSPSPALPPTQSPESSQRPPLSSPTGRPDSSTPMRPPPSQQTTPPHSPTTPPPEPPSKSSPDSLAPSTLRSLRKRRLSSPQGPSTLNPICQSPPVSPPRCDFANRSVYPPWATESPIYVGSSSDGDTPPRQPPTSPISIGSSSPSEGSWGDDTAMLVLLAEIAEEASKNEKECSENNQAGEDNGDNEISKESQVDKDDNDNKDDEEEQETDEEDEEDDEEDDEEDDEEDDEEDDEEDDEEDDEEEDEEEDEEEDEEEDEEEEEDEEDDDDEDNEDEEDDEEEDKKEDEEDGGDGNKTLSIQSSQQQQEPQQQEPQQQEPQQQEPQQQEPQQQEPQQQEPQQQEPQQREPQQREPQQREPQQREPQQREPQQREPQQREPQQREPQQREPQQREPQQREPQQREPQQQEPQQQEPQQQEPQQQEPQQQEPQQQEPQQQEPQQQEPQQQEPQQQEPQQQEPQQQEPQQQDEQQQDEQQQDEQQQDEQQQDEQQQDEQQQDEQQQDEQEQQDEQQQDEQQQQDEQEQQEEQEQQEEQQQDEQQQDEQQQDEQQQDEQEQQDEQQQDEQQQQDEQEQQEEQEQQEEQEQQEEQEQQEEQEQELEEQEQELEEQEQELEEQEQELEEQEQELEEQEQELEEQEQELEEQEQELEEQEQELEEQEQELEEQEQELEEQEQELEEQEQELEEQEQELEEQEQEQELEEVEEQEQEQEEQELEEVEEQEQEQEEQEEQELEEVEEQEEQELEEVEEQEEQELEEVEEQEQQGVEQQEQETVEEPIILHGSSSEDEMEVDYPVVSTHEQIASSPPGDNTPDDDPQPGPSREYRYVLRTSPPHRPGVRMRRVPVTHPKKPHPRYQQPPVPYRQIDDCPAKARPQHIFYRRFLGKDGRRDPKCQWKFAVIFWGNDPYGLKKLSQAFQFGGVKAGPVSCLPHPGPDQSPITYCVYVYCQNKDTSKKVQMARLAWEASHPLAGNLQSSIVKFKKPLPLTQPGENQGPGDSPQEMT
Arrestin-AP2 inh – blocks beta-arrestin peptide binding to AP2 adaptin. FITC-arrestin peptide / GST-AP2 beads, flow cytometry; AP2 beta2 appendage carries R879A mutation. inhibition, % at 10 µM. hit rate 0.31% among 340,000;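 active = inhibition above a set limit, near 3 SD of compounds lacking own fluorescence, cut at about 54% in these data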;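 note: plate controls were DMSO wells for no effect and 5 µM unlabelled arrestin peptide for full effect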
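System: GST-AP2 R879A bound to glutathione beads, E. coli-expressed. Also added: 50 nM FITC-arrestin peptide. Schedule: compound with beads 12 min RT, then probe 1 h RT. Signal: bead flow cytometry, FITC channel. Read-out basis: percent response.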
JMJD2C inh – blocks human GASC-1 demethylase activity; Q9H3R0; GST-JMJD2C(1-420) H3K9me3 demethylation, DELFIA europium; inhibition, % at 2.35 µM; hit rate 0.069% among 330,000;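 active = more than half of a compound's replicate wells show inhibition beyond 50%, single wells judged on their own value; inconclusive = some, but no more than half, of replicates pass 50% inhibition; inactive = no replicate passes 50% inhibition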;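 note: signal counts dimethyl H3K9 product captured on neutravidin plate; 0% = median of DMSO wells and 100% = 0.3 times that DMSO median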
T cell HTS – T cell immune modulators affecting CD8 T cell-vesicle binding; 2C CD8+ T cell-vesicle binding, flow cytometry; active compounds read low; response (vesicle binding), % at 7 µM; hit rate 0.068% among 330,000; AID 2052;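 active = response, share of CD8 T cells binding vesicles, and their 90th percentile fluorescence all below set limits, cut at about 80% in these data, passing the limit was not always enough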;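 note: values below 100% mean blocked vesicle binding to the CD8+ T cells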
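Assay system – 2C mouse CD8+ T cells · Also added – QL9-loaded Drosophila micro-vesicles · Timing – Cell–vesicle co-incubation 1.5 h at 37 °C, staining 20 min on ice · Signal – flow cytometry of vesicle-bound cells · Measure – percent CD8+ FL2 mean versus row control · Controls – Peptide-free naked vesicles (low) and QL9 vesicles with 0.7% DMSO vehicle (high)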
* marks the source's active call; other numbers are inactive results.

Results for COC(=O)CN(n1cnnc1)S(=O)(=O)c1ccccc1Cl ?
DSG3 Ab inh: 105; HDAC3 inh: 0; LANA-H2A inh: -5; Arrestin-AP2 inh: -3; JMJD2C inh: 25; T cell HTS: 67*

Results for O=C(NCc1ccc(F)cc1)c1cc(S(=O)(=O)N2CCCCC2)ccc1Cl ?
HDAC3 inh: 1; LANA-H2A inh: 79*; Arrestin-AP2 inh: -4; JMJD2C inh: -2; T cell HTS: 300

Results for Cn1cccc1/C=N/n1c(-c2ccc(C(C)(C)C)cc2)n[nH]c1=S ?
DSG3 Ab inh: 105; HDAC3 inh: 29*; LANA-H2A inh: -2; Arrestin-AP2 inh: 1; JMJD2C inh: -17; T cell HTS: 195

Results for Cc1noc(C)c1C(=O)N1CCCC(Nc2ccc(C(C)C)cc2)C1 (stereo not drawn) ?
DSG3 Ab inh: 130; HDAC3 inh: 0; LANA-H2A inh: 21*; Arrestin-AP2 inh: 6; JMJD2C inh: -2; T cell HTS: 293

What do the screens show for `Cc1ccc(NS(=O)(=O)c2cccc(C(=O)NCC3(N(C)C)CCCCC3)c2)cc1`?
DSG3 Ab inh: 107; HDAC3 inh: 3; LANA-H2A inh: -6; Arrestin-AP2 inh: -5; JMJD2C inh: -15; T cell HTS: 258

What do the screens show for `COc1ccccc1NC(=S)N1CCN(C(=O)c2ccco2)CC1`?
DSG3 Ab inh: 96; HDAC3 inh: -5; LANA-H2A inh: 16*; Arrestin-AP2 inh: -4; JMJD2C inh: 15; T cell HTS: 688

Results for OC(c1ccccc1)C(O)c1ccccc1 (stereo not drawn) ?
DSG3 Ab inh: 91*; HDAC3 inh: 0; LANA-H2A inh: 5; Arrestin-AP2 inh: 12; JMJD2C inh: -6; T cell HTS: 298

What do the screens show for `O=C(CC1C(=O)NCCN1Cc1cccc(F)c1F)NCCCC1CCCC1` (stereo not drawn)?
DSG3 Ab inh: 106; HDAC3 inh: -11; LANA-H2A inh: 1; Arrestin-AP2 inh: -17; JMJD2C inh: -22; T cell HTS: 493

What do the screens show for `CSc1ccccc1C(=O)Nc1cc(C)cc(C)c1`?
DSG3 Ab inh: 103; HDAC3 inh: -1; LANA-H2A inh: 2; Arrestin-AP2 inh: -6; JMJD2C inh: 1; T cell HTS: 166

Results for Cc1ccccc1C(=O)N1CCC(n2nccc2NC(=O)CCOc2ccccc2)CC1 ?
LANA-H2A inh: 4; Arrestin-AP2 inh: -1; JMJD2C inh: 2; T cell HTS: 350

How did CC(=O)N(c1cc(C)ccc1C)c1ccccc1[N+](=O)[O-] do in these assays?
DSG3 Ab inh: 128; Arrestin-AP2 inh: 2

How did COc1cc(N2CCCC2)c(OC)cc1/C=C(/C#N)c1ccc(F)cc1 do in these assays?
DSG3 Ab inh: 277; HDAC3 inh: -2; LANA-H2A inh: -69*; Arrestin-AP2 inh: 20; JMJD2C inh: -5; T cell HTS: 323

What do the screens show for `COc1ccc(NS(=O)(=O)c2cccc(C(=O)NN=C(C)c3ccco3)c2)cc1`?
DSG3 Ab inh: 100; HDAC3 inh: 4; LANA-H2A inh: -3; Arrestin-AP2 inh: 25; JMJD2C inh: 8; T cell HTS: 597

Results for CN(C(=O)Cc1c(C(=O)O)n(C)c2ccccc12)c1cccc(C(F)(F)F)c1 ?
DSG3 Ab inh: 100; HDAC3 inh: -3; LANA-H2A inh: 0; Arrestin-AP2 inh: -18; JMJD2C inh: 0; T cell HTS: 198

How did CC1(C)CC(=O)C2=C(C1)Nc1ccccc1NC2c1cccs1 (stereo not drawn) do in these assays?
DSG3 Ab inh: 119; HDAC3 inh: 2; LANA-H2A inh: 2; Arrestin-AP2 inh: -1; JMJD2C inh: -6; T cell HTS: 240

How did CCn1c2ccccc2c2cc(NC(=O)COC(=O)c3ccc(NC(=O)CC#N)cc3)ccc21 do in these assays?
DSG3 Ab inh: 69*; HDAC3 inh: 2; LANA-H2A inh: 1; Arrestin-AP2 inh: -4; JMJD2C inh: -7; T cell HTS: 107

What do the screens show for `CCOC(=O)COc1c(Cl)cc(/C=C2\N=C(C)OC2=O)cc1OC`?
DSG3 Ab inh: 96; HDAC3 inh: 66*; LANA-H2A inh: 2; Arrestin-AP2 inh: 15; JMJD2C inh: -7; T cell HTS: 115

What do the screens show for `COC(=O)c1cc2n(n1)CCN(Cc1cccc(OC)c1)C2=O`?
DSG3 Ab inh: 87; HDAC3 inh: 4; LANA-H2A inh: 20*; Arrestin-AP2 inh: -11; JMJD2C inh: 5; T cell HTS: 453

What do the screens show for `C/C(CC(=O)Nc1ccc2c(c1)OCCO2)=N\NC(=O)COc1ccc(Cl)c(C)c1`?
HDAC3 inh: 3; LANA-H2A inh: -2; Arrestin-AP2 inh: -11; JMJD2C inh: 8; T cell HTS: 396

Results for O=C(CN(c1ccc(Cl)cc1)S(=O)(=O)c1ccc(Cl)c([N+](=O)[O-])c1)NCCc1ccccc1 ?
DSG3 Ab inh: 98; HDAC3 inh: 7; LANA-H2A inh: 1; Arrestin-AP2 inh: -39; JMJD2C inh: -26; T cell HTS: 347

Results for CCc1nnc(NC(=O)CCC(=O)N2CCN(Cc3cc(F)ccc3OC)CC2)s1 ?
DSG3 Ab inh: 99; HDAC3 inh: -3; LANA-H2A inh: -4; Arrestin-AP2 inh: -56; JMJD2C inh: 11; T cell HTS: 242

Results for O=C(O)c1cc(O)c2c(c1)[C@@H]([C@H]1c3cc(C(=O)O)cc(O)c3C(=O)c3c(O[C@@H]4O[C@H](CO)[C@@H](O)[C@H](O)[C@H]4O)cccc31)c1cccc(OC3O[C@H](CO)[C@@H](O)[C@H](O)[C@H]3O)c1C2=O (stereo partly drawn) ?
DSG3 Ab inh: -1.1*; HDAC3 inh: 0; LANA-H2A inh: 19*; Arrestin-AP2 inh: 11; JMJD2C inh: -49; T cell HTS: 470

What do the screens show for `CC(=O)c1ccc(NC(=O)c2ccc(C)c(S(=O)(=O)N3CCOCC3)c2)cc1`?
DSG3 Ab inh: 67*; HDAC3 inh: 3; LANA-H2A inh: -5; Arrestin-AP2 inh: 13; JMJD2C inh: 4; T cell HTS: 302

Results for CC(=O)c1ccc(-c2csc(N3CCC(C(N)=O)CC3)n2)cc1 ?
HDAC3 inh: 0; LANA-H2A inh: -1; JMJD2C inh: -19; T cell HTS: 348

What do the screens show for `COc1ccc(-c2ccnc3[nH]n(-c4ccccc4)c(=O)c23)cc1`?
DSG3 Ab inh: 87*; HDAC3 inh: 0; LANA-H2A inh: -5; Arrestin-AP2 inh: 3; JMJD2C inh: 8; T cell HTS: 227

How did Cc1ccn2c(=O)nc(SCc3cccc(C(F)(F)F)c3)nc2c1 do in these assays?
DSG3 Ab inh: 101; HDAC3 inh: 3; LANA-H2A inh: -3; Arrestin-AP2 inh: -14; JMJD2C inh: -4; T cell HTS: 607

How did Fc1ccc(Oc2nc(-c3ccccc3)nnc2C(F)(F)F)cc1 do in these assays?
DSG3 Ab inh: inconclusive; HDAC3 inh: 7; LANA-H2A inh: 10*; Arrestin-AP2 inh: 25; JMJD2C inh: 54; T cell HTS: 325

Results for COc1ccccc1NC(=O)/C(=C\c1cccs1)NC(=O)c1ccco1 ?
DSG3 Ab inh: 83; HDAC3 inh: 4; LANA-H2A inh: active; Arrestin-AP2 inh: 5; JMJD2C inh: -2; T cell HTS: 119
